Assay results from ChEMBL document CHEMBL2034912, “Synthesis of 4-methylcoumarin derivatives containing 4,5-dihydropyrazole moiety to scavenge radicals and to protect DNA” (Eur J Med Chem, 2012).
The source made the active and inactive calls.

Key:
Assay type in all cases: functional
[1] = Antioxidant activity against AAPH-induced DNA oxidation assessed as decrease in thiobarbituric acid reactive substances at 80 to 200 uM measured every 120 mins by spectrophotometry
Outline: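 DNA (final 2.0 mg/mL) and AAPH (final 4.0 mM) in phosphate buffer with 10.0 mM EDTA; test compounds added in DMSO across various concentrations; 2.0 mL aliquots incubated at 37 °C. Three tubes withdrawn every 120 min, cooled, treated with TBA and 3.0% trichloroacetic acid, then boiled 15 min; TBARS absorbance read. Inhibition period (t_inh) fitted linearly against concentration.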

[2] = Antioxidant activity assessed as ABTS radical scavenging activity at 40 uM
Outline: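 ABTS (4.0 mM) oxidized with 1.41 mM K₂S₂O₈ for 16 h to form the radical cation, then diluted with ethanol to absorbance about 0.70. Compound added at 0.04 mM, and absorbance decay at 734 nm followed over time. Number of radicals trapped (n) is the depleted ABTS radical concentration divided by antioxidant concentration.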

[3] = tested on: Radical scavenging activity; assay: Antioxidant activity assessed as DPPH radical scavenging activity at 40 uM
Outline: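 DPPH dissolved in ethanol to absorbance about 1.00 at 517 nm (ε […] M⁻¹ cm⁻¹). Compound added as an ethanol solution at a single final concentration, and the decay of DPPH absorbance recorded.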

Measured: Activity

Cc1cc(=O)oc2c(C3=NNC(c4cccc([N+](=O)[O-])c4)C3)c(O)ccc12 (centres undefined)
active: all assays above

CC(=O)N1N=C(c2c(O)ccc3c(C)cc(=O)oc23)CC1c1ccc(O)c(O)c1 (centres undefined)
active: all assays above

CC(=O)N1N=C(c2c(O)ccc3c(C)cc(=O)oc23)CC1c1ccc(O)cc1O (centres undefined)
active: all assays above

COc1cc(C2CC(c3c(O)ccc4c(C)cc(=O)oc34)=NN2C(C)=O)ccc1O (centres undefined)
active: all assays above

O=c1ccc2cc3ccoc3c(O)c2o1
active: all assays above

CC(=O)N1N=C(c2c(O)ccc3c(C)cc(=O)oc23)CC1c1cccc([N+](=O)[O-])c1 (centres undefined)
active: all assays above

CC(=O)N1N=C(c2c(O)ccc3c(C)cc(=O)oc23)CC1c1ccccc1O (centres undefined)
active: all assays above

COc1cc(C2CC(c3c(O)ccc4c(C)cc(=O)oc34)=NN2)ccc1O (centres undefined)
active: all assays above
